Compound activity as filed in PubChem BioAssay.
The list is not random: actives were taken first. Their share in the collection is about 2.3%.
TRPC6 act – activates the mouse TRPC6 cation channel; Q61143; HEK293-TRPC6 membrane potential dye fluorescence; stronger effect = higher value; B-score at 10 µM; actives 0.13% (n = 310,000); AID 2550;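 active = B-score of the integrated fluorescence ratio above library mean plus 3 SD, and starting fluorescence ratio within library mean plus 5 SD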;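 note: higher score means more depolarization so channel activation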
TRPC4 inh – inhibitors of mouse TRPC4 channel; Q9QUQ5; HEK293 TRPC4beta/mu-opioid, DAMGO-evoked Fluo4 calcium flux; stronger effect = lower value; B-score at 10 µM; actives 0.39% (n = 300,000); AID 2247;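 active = B-score over 3 SD under the library average, no early fluorescence shift, positive overall ratio signal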
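Assay system: HEK293 cells with stable TRPC4beta plus mu-opioid receptor expression. Dosing: single dose. Measured by: Fluo4 Ca2+ flux fluorescence. Also added: DAMGO in two steps, submaximal then maximal. Read-out: B score from integrated Fluo4 fluorescence ratio.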
TRPC4 agonist – activators of mouse TRPC4 channel | Q9QUQ5 | HEK293 TRPC4beta/mu-opioid, Fluo4 calcium fluorescence; stronger effect = higher value | B-score at 10 µM | actives 0.49% (n = 310,000);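 active = B-score above 5 SD of library B-scores, and initial fluorescence ratio not above library mean plus 5 SD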;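 note: positive B-score marks a calcium rise read as TRPC4 activation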
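Assay system: HEK293 stable line with TRPC4beta plus mu-opioid receptor. Times: dye 45 min RT, read 110 s. Measured by: kinetic Fluo4 calcium fluorescence. Measure: B score of integrated ratio. Controls: assay buffer as low control, maximal DAMGO as high control.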
TRPC4 potent – TRPC4 (mouse) allosteric potentiation | actives 0.42% (n = 310,000) | Q9QUQ5 | B-score at 10 µM | HEK293 TRPC4beta/mu-opioid, DAMGO EC20, Fluo-4 Ca2+ flux; stronger effect = higher value | AID 2227;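 active = B-score of calcium response area above 5 SD of library B-scores, with initial fluorescence ratio within 5 SD of library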
TRPC6 inh – blocks the mouse TRPC6 cation channel; Q61143; HEK293-TRPC6, membrane potential dye, ACh-evoked depolarization; stronger effect = lower value; B-score at 10 µM; actives 1.1% (n = 310,000); AID 2553;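 active = B-score under library mean minus 3 SD, initial fluorescence not abnormally high, positive integrated signal ratio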;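 note: B-score derived from integrated fluorescence ratio over the kinetic read; more negative B-score means stronger inhibition of depolarization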
TRPC4 spec 2 – mouse TRPC4 off-target activity of TRPC6 inhibitors, second screen; shares compounds with TRPC6 inh; HEK293 TRPC4/MOR, membrane potential dye fluorescence; channel activated by saturating DAMGO dose; inhibition, % at 10 µM; actives 42% (n = 920); AID 2776;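 active = compounds whose fluorescence signal differed from control wells by over 3 SD, either direction, in both duplicate plates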
TRPC4 spec – tests whether TRPC6 inhibitors also affect mouse TRPC4. shares compounds with TRPC6 inh. HEK293 TRPC4/mu-opioid, membrane potential fluorescence. activity change, negative = inhibition, % at 10 µM. actives 61% (n = 920). AID 2777;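 active = rise or fall in signal beyond 3 SD of buffer-only wells in both replicate plates, either sign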;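 note: integrated kinetic ratio of fluorescence range over baseline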
HEK293 MPD ctr 2-1 – parental HEK293 nonspecific activity of TRPC6 inhibitors, second screen; shares compounds with TRPC6 inh; parental HEK293 membrane potential dye fluorescence; maximal acetylcholine challenge after compound addition; signal change vs control, % at 10 µM; actives 31% (n = 920); AID 2779;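 active = membrane potential signal moving either way by over 3 SD of the maximum-effect control, in both duplicate plates, meaning non-specific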
HEK293 MPD ctr-1 – counter-screen for TRPC6 inhibitors: effect in parental HEK293 cells; shares compounds with TRPC6 inh; parental HEK293 membrane potential dye fluorescence; membrane potential signal change, % at 10 µM; actives 60% (n = 920); AID 2780;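 active = membrane potential signal shifting up or down by more than 3 SD of buffer-only wells, on both duplicate plates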
HEK293 MPD ctr-2 – checks TRPC6 modulator effects in parental HEK293 cells. membrane potential signal change, % at 10 µM. membrane potential dye fluorescence. actives 51% (n = 2,400). AID 488924. shares compounds with TRPC6 inh;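 active = membrane potential signal moves up or down beyond 5 SD from buffer-only wells, on both duplicate plates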
HEK293 MPD ctr 2-2 – second check of TRPC6 modulator effects in parental HEK293 cells; shares compounds with TRPC6 inh; membrane potential dye fluorescence; after compound, maximal acetylcholine stimulation; inhibition, % at 10 µM; actives 14% (n = 2,400);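 active = membrane potential signal drops by more than 5 SD from the mean control signal, in both duplicate plates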
TRPC4/MOR mod – tests whether TRPC6 modulators also affect mouse TRPC4; HEK293 TRPC4/mu-opioid, membrane potential fluorescence; actives 69% (n = 2,400); percent change from control (negative = decrease, positive = increase), % at 10 µM; AID 488927; shares compounds with TRPC6 inh;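 active = membrane potential signal moved up or down beyond 5 SD of buffer control wells, in both duplicate plates, actives on both sides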
TRPC4 ctr inh 2 – second check of whether TRPC6 modulators also affect mouse TRPC4. shares compounds with TRPC6 inh. HEK293 TRPC4/mu-opioid, membrane potential dye fluorescence; stimulated with maximal-effect DAMGO. actives 55% (n = 2,400). inhibition, % at 10 µM;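 active = drop in membrane potential signal beyond 5 SD of the control wells in both duplicate plates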;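 note: TRPC4 counter screen for TRPC6 hits run under conditions tuned for TRPC6 not TRPC4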
TRPC6 block conf – confirmation of mouse TRPC6 inhibitors; shares compounds with TRPC6 inh; actives 43% (n = 3,300); inhibition, % at 10 µM; HEK293-TRPC6, membrane potential dye, ACh-evoked depolarization;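 active = fluorescence ratio falls more than 5 SD below the full-stimulation control mean, in both duplicate runs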;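 note: integrated fluorescence ratio of peak minus minimum over baseline after agonist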
TRPC6 act conf – confirmation of mouse TRPC6 activators. shares compounds with TRPC6 inh. HEK293-TRPC6 membrane potential dye fluorescence, FDSS. activation, % at 10 µM. actives 11% (n = 2,800). AID 488961;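 active = ratio signal rise beyond 5 SD above unstimulated control wells' mean, seen in both duplicate runs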
Hits are given with their value.

Screening N#CC(C#N)=NNc1ccc(-n2ccc(C(F)(F)F)n2)cc1 returned TRPC6 act inactive, TRPC4 inh inactive, TRPC4 agonist inactive, TRPC4 potent inactive, TRPC6 inh -9.2, HEK293 MPD ctr-2 170%, HEK293 MPD ctr 2-2 inactive, TRPC4/MOR mod 27%, TRPC4 ctr inh 2 71%, TRPC6 block conf 62% and TRPC6 act conf inactive.
For CCCCC/C(=N/O)c1c(C)[nH]c2ccccc12 the results were TRPC6 act inactive, TRPC4 inh inactive, TRPC4 agonist inactive, TRPC4 potent inactive and TRPC6 inh inactive.
`CC1(C(O)(C#CCN2CCCCC2)c2ccccc2)CCCC1` (stereo not drawn) gave TRPC6 act inactive, TRPC4 inh inactive, TRPC4 agonist inactive, TRPC4 potent inactive, TRPC6 inh -7.1, HEK293 MPD ctr-2 142%, HEK293 MPD ctr 2-2 106%, TRPC4/MOR mod 26%, TRPC4 ctr inh 2 44% and TRPC6 block conf 91%.
Screening C=CCSc1nc2c(c(-c3ccsc3)c1C#N)CN(C)CC2 returned TRPC6 act inactive, TRPC4 inh inactive, TRPC4 agonist inactive, TRPC4 potent inactive, TRPC6 inh -10, TRPC4 spec 2 inactive, TRPC4 spec -18%, HEK293 MPD ctr 2-1 inactive, HEK293 MPD ctr-1 -239%, TRPC6 block conf inactive and TRPC6 act conf inactive.
Screening CCCCCCC(Cl)(Cn1ccnc1)c1ccccc1 (stereo not drawn) returned TRPC6 act inactive, TRPC4 inh inactive, TRPC4 agonist inactive, TRPC4 potent inactive and TRPC6 inh inactive.
O=C1N[C@@H](Cc2ccccc2)C(=O)N2[C@H]1C[C@H]1c3ccccc3N(OOSc3ccccc3)[C@H]12 was read as TRPC6 act inactive, TRPC4 inh inactive, TRPC4 agonist inactive, TRPC4 potent inactive and TRPC6 inh inactive.
For CCCC/C(=N/O)c1c(C)[nH]c2ccccc12 the results were TRPC6 act inactive, TRPC4 inh inactive, TRPC4 agonist inactive, TRPC4 potent inactive, TRPC6 inh -9.5, TRPC4 spec 2 inactive, TRPC4 spec -13%, HEK293 MPD ctr 2-1 inactive, HEK293 MPD ctr-1 -142%, TRPC6 block conf inactive and TRPC6 act conf inactive.
Screening O=C(c1ccc(F)c([N+](=O)[O-])c1)N1CC2CC(C1)c1cccc(=O)n1C2 (stereo not drawn) returned TRPC6 act inactive, TRPC4 inh inactive, TRPC4 agonist inactive, TRPC4 potent inactive and TRPC6 inh inactive.
